Drawing on ChEMBL document CHEMBL5696442, “Discovery of type II inhibitors of TGFβ-activated kinase 1 (TAK1) and mitogen-activated protein kinase kinase kinase kinase 2 (MAP4K2)” (J Med Chem, 2015), this text covers inhibition and residual activity for three compounds.

Experiment [1] addresses Serine/threonine-protein kinase RIO3 (Homo sapiens) (UniProt O14730). Put plainly: Inhibition of RIOK3 (unknown origin) at 1 uM by Ambit Kinomescan binding assay relative to control.
In experiment [2] the target is Serine/threonine-protein kinase 38 (Homo sapiens) (UniProt Q15208). Put plainly: Inhibition of NDR1 ACT labeling site in human A-375 cells at 5 uM by KiNativ Profiling analysis relative to control. It is filed as cell-based.
For experiment [3], the target named is Serine/threonine-protein kinase PknB (Mycobacterium tuberculosis) (UniProt P9WI81). In words: Inhibition of Mycobacterium tuberculosis PKNB at 1 uM by Ambit Kinomescan binding assay relative to control. In short, it runs like this:
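In vitro ATP-site competition binding assay against a panel of over 420 kinases (KinomeScan), with compound tested at 10 or 1 μM.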

For experiment [4], the target named is T1, Inhibitor of nuclear factor kappa-B kinase subunit epsilon (Homo sapiens) (UniProt Q14164).
T1 sequence (whole entry): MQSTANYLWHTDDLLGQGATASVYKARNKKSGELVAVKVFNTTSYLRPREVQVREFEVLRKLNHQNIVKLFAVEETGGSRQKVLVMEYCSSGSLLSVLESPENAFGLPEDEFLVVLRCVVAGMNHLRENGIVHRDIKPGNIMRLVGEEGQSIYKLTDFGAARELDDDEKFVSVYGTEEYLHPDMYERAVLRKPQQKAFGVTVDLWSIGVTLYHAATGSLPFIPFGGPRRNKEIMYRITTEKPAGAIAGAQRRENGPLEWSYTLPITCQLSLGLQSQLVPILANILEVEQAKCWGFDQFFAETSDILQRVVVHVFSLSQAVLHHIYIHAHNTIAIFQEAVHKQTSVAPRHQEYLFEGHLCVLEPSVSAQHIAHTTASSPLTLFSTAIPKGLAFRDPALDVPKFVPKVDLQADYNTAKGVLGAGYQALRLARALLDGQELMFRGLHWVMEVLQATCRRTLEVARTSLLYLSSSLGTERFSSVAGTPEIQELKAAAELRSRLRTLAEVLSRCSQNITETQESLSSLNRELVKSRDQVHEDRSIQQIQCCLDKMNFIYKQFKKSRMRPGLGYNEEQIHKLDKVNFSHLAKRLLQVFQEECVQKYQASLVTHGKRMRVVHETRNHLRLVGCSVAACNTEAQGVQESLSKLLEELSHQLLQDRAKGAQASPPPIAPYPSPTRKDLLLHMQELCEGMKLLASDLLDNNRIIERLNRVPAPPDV
Put plainly: Inhibition of IKK-epsilon (unknown origin) at 1 uM by Ambit Kinomescan binding assay relative to control; values are per cent of control.

The target of experiment [5] is T2, Inhibitor of nuclear factor kappa-B kinase subunit beta (Homo sapiens) (UniProt O14920).
T2 sequence (whole entry): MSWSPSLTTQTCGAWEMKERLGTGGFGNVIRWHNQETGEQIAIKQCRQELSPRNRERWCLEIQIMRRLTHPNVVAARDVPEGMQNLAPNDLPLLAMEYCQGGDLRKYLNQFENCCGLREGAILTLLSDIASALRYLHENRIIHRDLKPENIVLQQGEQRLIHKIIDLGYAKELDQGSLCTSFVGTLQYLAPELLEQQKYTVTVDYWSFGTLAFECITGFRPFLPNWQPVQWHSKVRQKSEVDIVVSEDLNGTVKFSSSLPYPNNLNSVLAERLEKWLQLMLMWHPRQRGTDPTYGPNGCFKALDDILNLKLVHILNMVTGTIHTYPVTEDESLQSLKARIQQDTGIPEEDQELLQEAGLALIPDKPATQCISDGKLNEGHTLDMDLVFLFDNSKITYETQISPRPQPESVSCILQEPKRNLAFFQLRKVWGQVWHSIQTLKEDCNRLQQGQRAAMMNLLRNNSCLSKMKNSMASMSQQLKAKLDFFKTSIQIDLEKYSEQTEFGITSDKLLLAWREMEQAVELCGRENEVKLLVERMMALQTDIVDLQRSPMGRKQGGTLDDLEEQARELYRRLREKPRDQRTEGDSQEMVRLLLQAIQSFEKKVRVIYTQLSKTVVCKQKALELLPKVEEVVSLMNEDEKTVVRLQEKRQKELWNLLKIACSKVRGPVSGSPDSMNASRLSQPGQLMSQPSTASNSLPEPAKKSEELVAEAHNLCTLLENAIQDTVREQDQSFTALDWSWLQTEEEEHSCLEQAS
In words: Inhibition of IKKb Lys2 labeling site in human A-375 cells at 5 uM by KiNativ Profiling analysis relative to control. It is filed as cell-based.

In experiment [6] the target is Casein kinase I isoform gamma-3 (Homo sapiens) (UniProt Q9Y6M4). Put plainly: Inhibition of CSNK1G3 (unknown origin) at 1 uM by Ambit Kinomescan binding assay relative to control.
Experiment [7] addresses Ribosomal protein S6 kinase alpha-1 (Homo sapiens) (UniProt Q15418). Put plainly: Inhibition of RSK1 Domain 1 ACT labeling site in human Huh-7 cells at 10 uM by KiNativ Profiling analysis relative to control. It is filed as cell-based.
Experiment [8] addresses eIF-2-alpha kinase GCN2 (Homo sapiens) (UniProt Q9P2K8). Put plainly: Inhibition of GCN2 K2 labeling site in human Huh-7 cells at 10 uM by KiNativ Profiling analysis relative to control. It is filed as cell-based.
For another experiment, the system named is MEF. In words: Inhibition of IL-1alpha induced JNK1/2 phosphorylation level in mouse MEF cells preincubated for 1 hr followed by IL-1 alpha stimulation and measured after 30 mins by Western blot analysis. It is filed as functional, cell-based. The following applies: dose 0.01-10 µM.
Experiment [9] addresses Protein-tyrosine kinase 6 (Homo sapiens) (UniProt Q13882). Put plainly: Inhibition of BRK (unknown origin) at 10 uM by Ambit Kinomescan binding assay relative to control.
Experiment [10] deals with Calcium/calmodulin-dependent protein kinase type II subunit beta (Homo sapiens) (UniProt Q13554). Put plainly: Inhibition of CaMK2b Lys2 labeling site in human Huh-7 cell lysate at 1 uM by KiNativ Profiling analysis relative to control. It is filed as subcellular.
Experiment [11] addresses Myosin light chain kinase, smooth muscle (Homo sapiens) (UniProt Q15746). Put plainly: Inhibition of smMLCK Lys2 labeling site in human Huh-7 cells at 1 uM by KiNativ Profiling analysis relative to control. It is filed as cell-based.
The target in experiment [12] is Serine-protein kinase ATM (Homo sapiens) (UniProt Q13315). In words: Inhibition of ATM ATP labeling site in human Huh-7 cell lysate at 1 uM by KiNativ Profiling analysis relative to control. It is filed as subcellular.

The structures appear in SMILES notation.

Serine/threonine-protein kinase RIO3 (Homo sapiens), sequence (O14730 whole entry): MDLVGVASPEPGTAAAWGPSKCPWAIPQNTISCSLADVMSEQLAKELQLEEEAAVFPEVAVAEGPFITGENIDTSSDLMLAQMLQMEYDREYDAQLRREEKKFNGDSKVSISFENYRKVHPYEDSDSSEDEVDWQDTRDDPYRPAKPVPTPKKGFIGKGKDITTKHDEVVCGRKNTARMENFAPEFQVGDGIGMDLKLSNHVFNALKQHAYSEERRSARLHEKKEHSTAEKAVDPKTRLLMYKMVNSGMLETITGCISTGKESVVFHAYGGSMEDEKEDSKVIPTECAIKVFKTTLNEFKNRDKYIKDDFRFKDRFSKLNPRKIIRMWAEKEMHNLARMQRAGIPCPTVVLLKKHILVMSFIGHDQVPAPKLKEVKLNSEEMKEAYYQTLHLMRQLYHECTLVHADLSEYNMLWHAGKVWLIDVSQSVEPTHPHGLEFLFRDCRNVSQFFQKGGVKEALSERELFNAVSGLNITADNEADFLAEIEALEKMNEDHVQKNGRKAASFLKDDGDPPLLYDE
Serine-protein kinase ATM (Homo sapiens), sequence (Q13315 whole entry): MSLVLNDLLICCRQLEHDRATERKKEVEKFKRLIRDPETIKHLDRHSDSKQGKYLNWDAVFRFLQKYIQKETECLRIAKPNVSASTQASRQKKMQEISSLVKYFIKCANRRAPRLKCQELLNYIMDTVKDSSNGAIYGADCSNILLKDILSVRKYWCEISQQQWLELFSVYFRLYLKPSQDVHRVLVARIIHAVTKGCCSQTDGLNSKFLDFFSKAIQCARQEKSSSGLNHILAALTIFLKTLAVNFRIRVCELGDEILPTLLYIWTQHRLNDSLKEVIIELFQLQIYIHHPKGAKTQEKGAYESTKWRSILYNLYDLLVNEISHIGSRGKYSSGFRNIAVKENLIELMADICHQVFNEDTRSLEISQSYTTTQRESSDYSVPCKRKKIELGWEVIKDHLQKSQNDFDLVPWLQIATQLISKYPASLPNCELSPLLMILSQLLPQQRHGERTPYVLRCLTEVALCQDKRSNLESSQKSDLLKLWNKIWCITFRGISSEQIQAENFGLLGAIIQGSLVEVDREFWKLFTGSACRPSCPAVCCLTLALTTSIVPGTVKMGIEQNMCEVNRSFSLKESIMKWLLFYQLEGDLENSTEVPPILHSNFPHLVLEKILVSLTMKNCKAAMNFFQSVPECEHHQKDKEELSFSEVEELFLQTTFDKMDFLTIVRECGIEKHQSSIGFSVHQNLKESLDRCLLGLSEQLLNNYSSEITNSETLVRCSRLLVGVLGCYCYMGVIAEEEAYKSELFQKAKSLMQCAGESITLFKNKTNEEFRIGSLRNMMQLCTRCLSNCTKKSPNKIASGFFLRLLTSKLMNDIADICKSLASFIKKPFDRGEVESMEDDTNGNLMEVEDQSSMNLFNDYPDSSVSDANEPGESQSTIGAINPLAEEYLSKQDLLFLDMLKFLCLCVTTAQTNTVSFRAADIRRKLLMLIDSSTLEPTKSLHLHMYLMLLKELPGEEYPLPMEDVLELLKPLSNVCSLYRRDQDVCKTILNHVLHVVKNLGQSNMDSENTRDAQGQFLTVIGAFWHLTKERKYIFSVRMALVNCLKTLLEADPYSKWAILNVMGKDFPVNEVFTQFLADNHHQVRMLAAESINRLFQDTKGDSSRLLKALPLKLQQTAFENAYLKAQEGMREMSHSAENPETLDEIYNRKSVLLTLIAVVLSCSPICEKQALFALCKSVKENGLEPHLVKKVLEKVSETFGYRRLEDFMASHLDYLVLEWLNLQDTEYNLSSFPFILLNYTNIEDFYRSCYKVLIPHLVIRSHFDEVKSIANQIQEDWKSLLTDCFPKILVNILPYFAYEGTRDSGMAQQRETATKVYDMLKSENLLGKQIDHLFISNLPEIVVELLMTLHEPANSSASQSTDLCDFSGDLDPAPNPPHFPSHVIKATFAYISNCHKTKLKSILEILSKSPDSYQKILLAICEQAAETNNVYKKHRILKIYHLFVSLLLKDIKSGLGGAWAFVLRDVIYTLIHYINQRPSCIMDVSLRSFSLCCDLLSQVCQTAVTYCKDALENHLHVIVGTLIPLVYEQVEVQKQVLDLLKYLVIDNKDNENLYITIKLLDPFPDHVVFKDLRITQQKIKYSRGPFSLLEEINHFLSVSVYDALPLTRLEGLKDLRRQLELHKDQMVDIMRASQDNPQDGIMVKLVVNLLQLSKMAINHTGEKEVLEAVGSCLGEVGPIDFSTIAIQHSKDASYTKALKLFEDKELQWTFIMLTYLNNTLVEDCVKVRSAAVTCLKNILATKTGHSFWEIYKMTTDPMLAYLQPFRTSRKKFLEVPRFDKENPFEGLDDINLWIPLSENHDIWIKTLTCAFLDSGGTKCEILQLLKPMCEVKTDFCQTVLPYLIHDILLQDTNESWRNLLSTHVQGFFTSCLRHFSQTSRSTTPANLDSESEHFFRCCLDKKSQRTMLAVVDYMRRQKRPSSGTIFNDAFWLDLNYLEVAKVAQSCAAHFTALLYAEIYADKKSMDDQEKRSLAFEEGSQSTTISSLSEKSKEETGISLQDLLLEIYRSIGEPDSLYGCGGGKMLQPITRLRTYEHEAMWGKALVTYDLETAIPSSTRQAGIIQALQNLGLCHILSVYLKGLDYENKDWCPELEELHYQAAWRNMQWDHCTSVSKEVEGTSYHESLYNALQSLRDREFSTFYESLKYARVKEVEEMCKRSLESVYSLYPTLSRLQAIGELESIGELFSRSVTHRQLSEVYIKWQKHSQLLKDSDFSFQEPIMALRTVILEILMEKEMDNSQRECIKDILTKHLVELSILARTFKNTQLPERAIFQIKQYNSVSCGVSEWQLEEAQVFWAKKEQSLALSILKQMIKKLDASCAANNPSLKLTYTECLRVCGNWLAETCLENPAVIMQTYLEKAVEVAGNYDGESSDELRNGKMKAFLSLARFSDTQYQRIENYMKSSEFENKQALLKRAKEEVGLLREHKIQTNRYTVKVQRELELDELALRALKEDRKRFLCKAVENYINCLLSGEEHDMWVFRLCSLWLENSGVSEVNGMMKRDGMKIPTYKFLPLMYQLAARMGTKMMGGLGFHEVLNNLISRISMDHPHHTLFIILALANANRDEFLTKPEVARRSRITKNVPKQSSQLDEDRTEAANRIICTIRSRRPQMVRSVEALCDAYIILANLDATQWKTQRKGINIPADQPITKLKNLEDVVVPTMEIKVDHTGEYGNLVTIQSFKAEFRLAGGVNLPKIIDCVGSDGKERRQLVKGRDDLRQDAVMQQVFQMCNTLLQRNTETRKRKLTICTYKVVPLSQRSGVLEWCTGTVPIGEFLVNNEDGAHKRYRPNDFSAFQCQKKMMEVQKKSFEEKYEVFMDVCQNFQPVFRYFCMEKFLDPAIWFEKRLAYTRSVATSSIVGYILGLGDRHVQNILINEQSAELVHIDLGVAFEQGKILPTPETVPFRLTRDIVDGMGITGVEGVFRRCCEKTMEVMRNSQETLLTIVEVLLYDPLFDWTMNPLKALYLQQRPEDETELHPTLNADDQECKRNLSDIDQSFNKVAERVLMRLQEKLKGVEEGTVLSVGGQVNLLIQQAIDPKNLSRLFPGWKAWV
Calcium/calmodulin-dependent protein kinase type II subunit beta (Homo sapiens), sequence (Q13554 whole entry): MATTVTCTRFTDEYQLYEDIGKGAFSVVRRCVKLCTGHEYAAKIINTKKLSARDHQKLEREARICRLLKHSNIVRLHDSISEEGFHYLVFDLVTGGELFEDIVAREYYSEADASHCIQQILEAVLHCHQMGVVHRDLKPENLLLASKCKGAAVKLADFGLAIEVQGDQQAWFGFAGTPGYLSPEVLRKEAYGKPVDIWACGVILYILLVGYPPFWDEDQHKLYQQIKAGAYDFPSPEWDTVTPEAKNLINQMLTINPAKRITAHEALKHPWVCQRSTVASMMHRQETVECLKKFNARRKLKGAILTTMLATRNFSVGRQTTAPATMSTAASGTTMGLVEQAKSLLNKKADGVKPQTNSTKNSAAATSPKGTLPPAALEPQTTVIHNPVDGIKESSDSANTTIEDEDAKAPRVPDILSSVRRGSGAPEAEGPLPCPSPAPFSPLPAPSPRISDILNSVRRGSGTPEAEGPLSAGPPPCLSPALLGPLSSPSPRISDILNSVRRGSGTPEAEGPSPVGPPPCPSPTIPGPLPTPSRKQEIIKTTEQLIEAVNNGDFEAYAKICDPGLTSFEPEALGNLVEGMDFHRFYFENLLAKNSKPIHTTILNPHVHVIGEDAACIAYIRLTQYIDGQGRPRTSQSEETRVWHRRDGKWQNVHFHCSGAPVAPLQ
Ribosomal protein S6 kinase alpha-1 (Homo sapiens), sequence (Q15418 whole entry, the tested form may be a part): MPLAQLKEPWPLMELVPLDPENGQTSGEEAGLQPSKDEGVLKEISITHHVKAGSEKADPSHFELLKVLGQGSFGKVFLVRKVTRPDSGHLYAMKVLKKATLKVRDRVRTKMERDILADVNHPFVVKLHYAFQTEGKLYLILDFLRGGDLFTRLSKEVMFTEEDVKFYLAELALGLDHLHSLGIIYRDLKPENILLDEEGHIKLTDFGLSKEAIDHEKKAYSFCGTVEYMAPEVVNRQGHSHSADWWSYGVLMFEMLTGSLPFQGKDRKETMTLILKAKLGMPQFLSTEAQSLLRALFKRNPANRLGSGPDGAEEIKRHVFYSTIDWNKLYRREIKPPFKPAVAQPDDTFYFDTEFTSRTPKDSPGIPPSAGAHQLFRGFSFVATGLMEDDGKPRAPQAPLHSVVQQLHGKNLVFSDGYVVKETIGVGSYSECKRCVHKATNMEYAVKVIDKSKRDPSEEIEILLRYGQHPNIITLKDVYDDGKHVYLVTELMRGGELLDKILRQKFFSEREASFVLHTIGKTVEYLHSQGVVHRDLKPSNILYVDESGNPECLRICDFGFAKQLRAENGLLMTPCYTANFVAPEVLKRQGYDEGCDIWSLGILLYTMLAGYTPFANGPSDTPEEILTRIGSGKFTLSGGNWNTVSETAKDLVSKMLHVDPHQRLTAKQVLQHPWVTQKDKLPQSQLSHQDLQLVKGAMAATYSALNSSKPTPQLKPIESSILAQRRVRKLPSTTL

As a reminder, the inhibition is the change of the read-out against control, counted positive when it falls. Usually residual activity stands for the share of the control activity or signal that is left under treatment. The low end stands for a large loss of activity, the high end for a small loss of activity. As for `CCN1CCN(Cc2ccc(NC(=O)c3ccc(C)c(/C=C/c4cnc5[nH]ccc5c4OC)c3)cc2C(F)(F)F)CC1`, the inhibition in experiment [1] is 27%; in experiment [2] it was -2.6%; in experiment [3], 84%; in experiment [5], 50.5%; in experiment [6] it was 71%. In experiment [4], this compound showed a residual activity of 100%.

As to `CCN1CCN(Cc2ccc(NC(=O)c3ccc(C)c(Oc4ccnc5[nH]ccc45)c3)cc2C(F)(F)F)CC1`, the inhibition is 3.4% in experiment [7], 14.7% in [8], “Dose-Dependent Effect” with MEF and 28% in experiment [9].

With `CNc1cc(Oc2cc(C(=O)Nc3cc(N4CCN(C)CC4)cc(C(F)(F)F)c3)ccc2C)ncn1`, the figures for the inhibition in [10], in experiment [11] and in experiment [12] were 0.7%, 34.3% and 4.8%, respectively.
